Published values collected from several papers.
Compare with care: the assays were run in different laboratories.
SLC6A3: Sodium-dependent dopamine transporter (SLC6A3, Homo sapiens, UniProt Q01959)
PDE10A: cAMP and cAMP-inhibited cGMP 3',5'-cyclic phosphodiesterase 10A (PDE10A, Homo sapiens, UniProt Q9Y233)

Compound | target | effect on | action | technique | cell line | concentration | inhibition [%]
CCOC(=O)[C@@]12C[C@@H]1[C@@H](n1cnc3c(NCCCCc4ccccc4)nc(I)nc31)[C@H](O)[C@@H]2O | SLC6A3 | ligand displacement | – | radioligand | – | 10 µM | 19
CN(C)CCOC(=O)COc1ccc(Cl)cc1 | Peroxisome proliferator-activated receptor gamma (PPARG, Homo sapiens, UniProt P37231) | cell-free assay | – | TR-FRET | – | 1 µM | 3.65
COc1cc2ncnc(Cc3cccc(-c4ccccc4)c3C)c2cc1OC | PDE10A | enzyme activity | inhibitor | FP | – | 0.1 µM | 54
NC(=O)CC[C@H](N)C(=O)NCC(=O)NCC(=O)N[C@@H](CC(=O)O)C(=O)N[C@@H](Cc1ccccc1)C(=O)O | Angiotensin-converting enzyme (ACE, Homo sapiens, UniProt P12821) | enzyme activity | inhibitor | – | – | 1.4 mM | 49.9
N#CC[C@@]12C[C@@H]1[C@@H](n1cnc3c(NCCCCCc4ccccc4)nc(C#Cc4ccc(Cl)s4)nc31)[C@H](O)[C@@H]2O | SLC6A3 | ligand displacement | – | radioligand | – | 10 µM | 7
Cc1cc(O)c(-c2ccc([C@@H](C)CN(C)C)cc2)c2c1[nH]c(=O)c1sccc12 | Ephrin type-B receptor 4 (EPHB4, Homo sapiens, UniProt P54760) | cell-free assay | inhibitor | – | – | 0.1 µM | -4.58
c1ccc(-c2cccc(Cc3nccc4ccccc34)c2)cc1 | PDE10A | enzyme activity | inhibitor | FP | – | 0.1 µM | 0
CCOC(=O)[C@@]12C[C@@H]1[C@@H](n1ccc3c(NCCCCCCCc4ccccc4)nc(C#Cc4ccccc4)nc31)[C@H](O)[C@@H]2O | SLC6A3 | ligand displacement | – | radioligand | – | 10 µM | 25
COc1ccc(-c2cccc(Cc3ncnc4cc(OC)c(OC)cc34)c2)cc1OC | PDE10A | enzyme activity | inhibitor | FP | – | 0.1 µM | 85
O[C@@H]1[C@H](O)[C@@H]2C[C@@H]2[C@H]1n1cnc2c(NCCC3CC3)nc(I)nc21 | SLC6A3 | ligand displacement | – | radioligand | – | 10 µM | 9
CCN1/C(=C/C(C)=O)Sc2ccc(F)cc21 | D(3) dopamine receptor (DRD3, Homo sapiens, UniProt P35462) | ligand displacement | – | radioligand | – | 10 µM | 0
CNC(=O)[C@@]12C[C@@H]1[C@@H](n1cnc3c(NCc4cccc(Cl)c4)nc(C#Cc4ccc(Cl)s4)nc31)[C@H](O)[C@@H]2O | SLC6A3 | ligand displacement | – | radioligand | – | 10 µM | 75
COc1cc2ncnc(Cc3cccc(-c4ccccc4)c3)c2cc1OC | PDE10A | enzyme activity | inhibitor | FP | – | 0.1 µM | 63
C#Cc1cc(-c2cc(Nc3nc(N[C@@H](C)c4ccc(F)cn4)ncc3Cl)n[nH]2)ccc1C=O | Activated CDC42 kinase 1 (TNK2, Homo sapiens, UniProt Q07912) | enzyme activity | inhibitor | – | – | 0.2 µM | 73.3
COc1ccc2c(Cc3cccc(-c4ccccc4)c3)nccc2c1 | PDE10A | enzyme activity | inhibitor | FP | – | 0.1 µM | 3
O[C@@H]1[C@H](O)[C@@H]2C[C@@H]2[C@H]1n1cnc2c(NCCC3CC3)ncnc21 | SLC6A3 | transporter uptake | inhibitor | radiometric | HEK293 | 20 nM | 50
COc1cc2ncnc(Cc3cccc4ccccc34)c2cc1OC | PDE10A | enzyme activity | inhibitor | FP | – | 0.1 µM | 56
NC/C(=C\F)COc1cccc(Cn2c(=S)[nH]c(=O)c3[nH]cnc32)c1 | SLC6A3 | ligand displacement | – | radioligand | – | 10 µM | < 50
